In ChEMBL document CHEMBL3085652, “Synthesis and antiproliferative activity of α-branched α,β-unsaturated ketones” (2013):

What was measured:
Format in all cases: functional
SW1573 = experiment: Growth inhibition of human SW1573 cells after 48 hrs by SRB assay; details: SW1573, 48 h
Outline: (§1)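 Cells from an academic source, kept in 25 cm² flasks in RPMI 1640 with 5% heat-inactivated fetal calf serum. Dosing began day 1 after plating, in triplicate at several dilutions across […]. Vehicle controls got DMSO 0.25% v/v. After 48 h exposure, cells were fixed with ice-cold 50% w/v TCA for 60 min at 4 °C and stained by SRB. OD was read at 492 nm, corrected for medium-only background, and GI50 was derived from dose-response data.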

HeLa = experiment: Growth inhibition of human HeLa cells after 48 hrs by SRB assay; outline: as §1
[1] = Growth inhibition of human HBL100 cells after 48 hrs by SRB assay; details: HBL-100, 48 h; outline: as §1
WiDr = experiment: Growth inhibition of human WiDr cells after 48 hrs by SRB assay; outline: as §1
T47D = experiment: Growth inhibition of human T47D cells after 48 hrs by SRB assay; outline: as §1

SMILES	GI50 (SW1573) [µM]	GI50 (HeLa) [µM]	GI50 (T47D) [µM]	GI50 [1] [µM]	GI50 (WiDr) [µM]
O=C(/C=C/C1CCCCC1)c1ccccc1	10	21	15	18	21
O=C(/C=C/c1ccc(Cl)cc1Cl)c1ccccc1	12	18	14	17	20
O=C(/C(=C/C1CCCCC1)CCl)c1ccccc1	23	30	29	22	22
O=C(/C(=C/c1ccc(Cl)cc1Cl)CCl)c1ccccc1	3.8	15	6.3	3.1	13
O=C(/C(=C/C1CCCCC1)c1ccccc1)c1ccccc1	29	47	39	57	34
O=C(/C(=C\C1CCCCC1)c1ccccc1)c1ccccc1	64	63	74	59	64
O=C(/C(=C\c1ccc(Cl)cc1Cl)c1ccccc1)c1ccccc1	41	47	52	> 100	46
CC(=O)OC/C(=C\C1CCCCC1)C(=O)c1ccccc1	19	21	22	21	21
C=C(C/C(=C\c1ccccc1)C(=O)c1ccccc1)C(=O)c1ccccc1	3	19	15	10	18
C=C(C/C(=C\c1ccc(Cl)cc1)C(=O)c1ccccc1)C(=O)c1ccccc1	6.1	22	19	17	20
C=C(C/C(=C\c1ccccc1F)C(=O)c1ccccc1)C(=O)c1ccccc1	3.5	20	14	15	17
C=C(C/C(=C\c1ccc(OC)cc1)C(=O)c1ccccc1)C(=O)c1ccccc1	0.45	0.32	0.37	0.53	0.47
O=C(OC/C(=C\C1CCCCC1)C(=O)c1ccccc1)c1ccccc1	17	24	20	23	19
O=C(OC/C(=C\c1ccc(Cl)cc1Cl)C(=O)c1ccccc1)c1ccccc1	3.3	20	17	3.1	17
O=C(OC/C(=C/c1ccc(Cl)cc1Cl)C(=O)c1ccccc1)c1ccccc1	29	8.3	5.4	26	8.7
O=C(OC/C(=C\c1ccccc1[N+](=O)[O-])C(=O)c1ccccc1)c1ccccc1	4.3	22	16	3.9	18
O=C(OC/C(=C/c1ccccc1[N+](=O)[O-])C(=O)c1ccccc1)c1ccccc1	> 100	30	18	> 100	21
CC(=O)OC/C(=C\C1CCCCC1)C(=O)c1ccc(Cl)cc1	18	24	18	31	21
C=C(C/C(=C\c1ccc(Cl)cc1)C(=O)c1ccc(Cl)cc1)C(=O)c1ccc(Cl)cc1	5.3	21	17	16	24
CC(=O)OC/C(=C\c1ccc(Cl)cc1Cl)C(=O)c1ccc(Cl)cc1	3.4	4.6	5.2	3.2	8.1
CC(=O)OC/C(=C/c1ccc(Cl)cc1Cl)C(=O)c1ccc(Cl)cc1	21	19	20	22	20
COc1cc([C@@H]2c3cc4c(cc3[C@@H](O[C@@H]3O[C@@H]5CO[C@@H](C)O[C@H]5[C@H](O)[C@H]3O)[C@H]3COC(=O)[C@H]23)OCO4)cc(OC)c1O [ETOPOSIDE]	15	3.3	22	1.4	23

Now from value to compound, other results behind:

GI50 (SW1573) [µM]	GI50 (HeLa) [µM]	GI50 (T47D) [µM]	SMILES	GI50 [1] [µM]	GI50 (WiDr) [µM]
3.6	23	18	O=C(/C(=C/c1ccccc1)CCl)c1ccccc1	12	18
3.9	22	17	O=C(/C(=C/c1ccc(Cl)cc1)CCl)c1ccccc1	3.2	19
77	50	89	CCC(/C=C(\COC(C)=O)C(=O)c1ccccc1)CC	> 100	52
4.8	20	16	CC(=O)OC/C(=C\c1ccccc1)C(=O)c1ccccc1	17	17
2.6	3.2	5.3	CC(=O)OC/C(=C\c1ccc(Cl)cc1)C(=O)c1ccccc1	2.3	4.8
4.2	25	14	CC(=O)OC/C(=C\c1ccc(F)cc1)C(=O)c1ccccc1	17	13
3.5	18	15	C=C(C/C(=C\c1ccc(F)cc1)C(=O)c1ccccc1)C(=O)c1ccccc1	14	19
14	24	19	CC(=O)OC/C(=C/c1ccccc1Cl)C(=O)c1ccccc1	21	22
14	20	17	CC(=O)OC/C(=C\c1ccccc1Br)C(=O)c1ccccc1	22	21
21	19	18	CC(=O)OC/C(=C/c1ccccc1Br)C(=O)c1ccccc1	21	18
6.1	22	18	CC(=O)OC/C(=C\c1ccccc1F)C(=O)c1ccccc1	17	19
3.5	16	9.5	CC(=O)OC/C(=C\c1ccc(Cl)cc1Cl)C(=O)c1ccccc1	3.1	14
22	22	20	CC(=O)OC/C(=C/c1ccc(Cl)cc1Cl)C(=O)c1ccccc1	23	19
3.8	26	16	CC(=O)OC/C(=C\c1ccc([N+](=O)[O-])cc1)C(=O)c1ccccc1	10	23
32	36	36	CC(=O)OC/C(=C/c1ccc([N+](=O)[O-])cc1)C(=O)c1ccccc1	41	83
18	25	21	CC(=O)OC/C(=C\c1ccccc1[N+](=O)[O-])C(=O)c1ccccc1	26	18
> 100	78	52	CC(=O)OC/C(=C/c1ccccc1[N+](=O)[O-])C(=O)c1ccccc1	> 100	> 100
3.4	19	5.4	CC(=O)OC/C(=C\c1ccc(Cl)cc1)C(=O)c1ccc(Cl)cc1	4	18
5.3	5.7	12	CC(=O)OC/C(=C/c1ccc(Cl)cc1)C(=O)c1ccc(Cl)cc1	16	17
